# The source made the active and inactive calls. The rule behind the calls is not given here.
# Key:
# [1] = target: T1, Sphingosine kinase 2 (Homo sapiens) (UniProt Q9NRA0); assay: Inhibition of recombinant human SphK2 transfected in HEK293T cells at 0.3 uM using D-erythro-sphingosine as substrate incubated for 20 mins in presence of [gamma32P]-ATP by liquid scintillation counting method relative to control; type: cell-based
# T1 sequence (whole entry): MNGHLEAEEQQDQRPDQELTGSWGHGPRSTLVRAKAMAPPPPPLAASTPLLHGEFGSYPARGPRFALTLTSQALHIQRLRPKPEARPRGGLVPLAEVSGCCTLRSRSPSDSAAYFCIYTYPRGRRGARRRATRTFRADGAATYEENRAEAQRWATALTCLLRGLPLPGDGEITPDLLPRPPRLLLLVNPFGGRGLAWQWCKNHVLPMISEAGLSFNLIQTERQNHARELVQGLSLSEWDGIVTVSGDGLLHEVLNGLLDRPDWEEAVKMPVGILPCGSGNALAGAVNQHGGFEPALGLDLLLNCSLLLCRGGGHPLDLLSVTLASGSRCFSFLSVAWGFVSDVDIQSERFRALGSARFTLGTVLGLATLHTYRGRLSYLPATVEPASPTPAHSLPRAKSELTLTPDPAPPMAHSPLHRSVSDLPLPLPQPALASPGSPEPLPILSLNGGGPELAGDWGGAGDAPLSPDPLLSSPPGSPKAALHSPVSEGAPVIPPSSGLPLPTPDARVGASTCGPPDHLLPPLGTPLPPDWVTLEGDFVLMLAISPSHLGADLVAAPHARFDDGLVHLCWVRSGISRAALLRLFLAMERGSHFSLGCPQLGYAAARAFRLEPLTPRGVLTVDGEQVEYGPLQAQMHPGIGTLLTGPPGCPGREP
# Method in brief: (§1)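 Human SphK2 recombinant protein isolated from cell lysate. Reaction contained 10 μM sphingosine and 250 μM γ-[32P]ATP, with or without inhibitor. Product was read by scintillation counting. Activity is expressed as % of the no-inhibitor control. Compounds were tested at 1.0 and 0.3 μM in triplicate.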
# [2] = target: T2, Sphingosine kinase 2 (Homo sapiens, UniProt Q9NRA0); assay: Inhibition of recombinant human SphK2 expressed in baculovirus infected Sf9 cells assessed as decrease in [33P]S1P production using varying level of D-erythro-sphingosine as substrate in presence of [gamma33P]-ATP by scintillation proximity assay
# T2 sequence (Q9NRA0 whole entry): T1 sequence (whole entry)
# [3] = tested on: Saccharomyces cerevisiae; assay: Toxicity against Saccharomyces cerevisiae KYA1 assessed as cell death at >3 uM incubated for 24 to 48 hrs; type: organism-based; details: in vivo
# [4] = tested on: Mus musculus; assay: In vivo inhibition of SphK2 in C57BL/6 mouse assessed as increase in sphingosine-1-phosphate level in blood at 10 mg/kg, ip administered as single dose and measured upto 6 hrs post-treatment by LC-MS/MS analysis; type: functional, organism-based
# Method in brief: (§2)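 Male C57BL/6 mice, 8–10 weeks old, received a single i.p. dose of vehicle or 10 mg/kg inhibitor in 2% hydroxypropyl-β-cyclodextrin. Retro-orbital whole blood was taken at 0.5, 1, 2, 4, 6 and 8 h. 10 μL of blood was analysed by LC/MS for S1P and compound. Groups were compared to vehicle by unpaired t-test.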
# [5] = target: T1, Sphingosine kinase 2 (Homo sapiens); assay: Inhibition of recombinant human SphK2 transfected in HEK293T cells at 1 uM using D-erythro-sphingosine as substrate incubated for 20 mins in presence of [gamma32P]-ATP by liquid scintillation counting method relative to control; method in brief: as §1
# [6] = tested on: Mus musculus; assay: In vivo inhibition of SphK2 in C57BL/6 mouse assessed as increase in sphingosine-1-phosphate level in blood at 10 mg/kg, ip administered as single dose and measured at 4 hrs post-treatment by LC-MS/MS analysis relative to control; type: functional
# Method in brief: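 Male C57BL/6 mice, 8–10 weeks old, given one i.p. injection of 10 mg/kg or vehicle (2% hydroxypropyl-β-cyclodextrin). Whole blood taken from the retro-orbital sinus at 0.5, 1, 2, 4, 6 and 8 h. 10 μL of blood processed for S1P by LC-MS/MS. S1P compared with vehicle-injected controls by unpaired t-test.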
# [7] = tested on: Mus musculus; assay: In vivo inhibition of SphK2 in C57BL/6 mouse assessed as Cmax required for two-fold increase in sphingosine-1-phosphate level in blood at 10 mg/kg, ip administered as single dose measured after 4 hrs by LC-MS/MS analysis; type: functional, organism-based; set-up: dose 10 mg/kg; method in brief: as §2
# [8] = tested on: Rattus norvegicus; assay: Decrease in sphingosine-1-phosphate level in rat blood at 10 mg/kg relative to control; type: functional
# [9] = target: T3, Sphingosine kinase 2 (Mus musculus, UniProt Q9JIA7); assay: Inhibition of recombinant mouse SphK2 expressed in baculovirus infected Sf9 insect cells using D-erythro-sphingosine as substrate measured after 30 mins in presence of [gamma32P]-ATP by liquid scintillation counting method
# T3 sequence (Q9JIA7 whole entry): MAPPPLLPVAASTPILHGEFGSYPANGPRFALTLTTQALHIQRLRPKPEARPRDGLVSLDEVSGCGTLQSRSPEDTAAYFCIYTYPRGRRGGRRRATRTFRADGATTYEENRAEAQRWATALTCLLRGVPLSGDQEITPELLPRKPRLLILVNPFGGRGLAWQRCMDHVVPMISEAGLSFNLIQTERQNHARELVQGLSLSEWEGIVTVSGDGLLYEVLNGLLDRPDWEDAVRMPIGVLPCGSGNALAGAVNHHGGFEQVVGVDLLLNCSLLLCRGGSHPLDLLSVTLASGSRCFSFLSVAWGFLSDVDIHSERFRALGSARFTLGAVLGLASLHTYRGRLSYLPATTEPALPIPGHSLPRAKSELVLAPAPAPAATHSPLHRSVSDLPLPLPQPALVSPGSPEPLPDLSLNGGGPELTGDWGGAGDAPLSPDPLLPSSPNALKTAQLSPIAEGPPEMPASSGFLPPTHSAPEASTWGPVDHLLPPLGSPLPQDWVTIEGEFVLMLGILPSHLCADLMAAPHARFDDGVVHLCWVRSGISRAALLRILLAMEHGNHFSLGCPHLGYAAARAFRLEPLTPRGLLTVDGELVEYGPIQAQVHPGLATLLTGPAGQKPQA
inhibition [1] [%],Compound,also measured
8,N=C(N)N1CCC[C@H]1c1nc(-c2ccc(OCc3ccc(C(F)(F)F)cc3)c(-c3ccncc3)c2)no1,–
65,Cl.N=C(N)N1CCC[C@H]1c1nc(-c2ccc(OCc3ccc(C(F)(F)F)cc3)c(C(F)(F)F)c2)no1,Ki [2]: 89 nM; Activity [3]: Toxic; inhibition [4]: Active; inhibition [5]: 77%; fold change (FC) [6]: 2; Cmax [7]: 8 µM
2,N=C(N)N1CCC[C@H]1c1nc(-c2ccc(OCc3ccc(C(F)(F)F)cc3)cc2)no1,–
59,C=CCc1cc(-c2noc([C@@H]3CCCN3C(=N)N)n2)ccc1OCc1ccc(C(F)(F)F)cc1.Cl,Activity [3]: Toxic
3,Cc1cc(-c2noc([C@@H]3CCCN3C(=N)N)n2)ccc1OCc1ccc(C(F)(F)F)cc1,–
33,N=C(N)N1CCC[C@H]1c1nc(-c2ccc(OCc3ccc(C(F)(F)F)cc3)c(Cl)c2)no1,–
15,COc1cc(-c2noc([C@@H]3CCCN3C(=N)N)n2)ccc1OCc1ccc(C(F)(F)F)cc1,–
67,CC(C)c1cc(-c2noc([C@@H]3CCCN3C(=N)N)n2)ccc1OCc1ccc(C(F)(F)F)cc1.Cl,Ki [2]: 192 nM; Activity [3]: Toxic
23,Cc1cc(-c2noc([C@@H]3CCCN3C(=N)N)n2)cc(C)c1OCc1ccc(C(F)(F)F)cc1,–
66,CC(C)(C)c1cc(-c2noc([C@@H]3CCCN3C(=N)N)n2)ccc1OCc1ccc(C(F)(F)F)cc1.Cl,Ki [2]: 197 nM; Activity [3]: Toxic
52,Cl.N=C(N)N1CCC[C@H]1c1nc(-c2ccc(OCc3ccc(C(F)(F)F)cc3)c(C3CC3)c2)no1,Ki [2]: 186 nM; Activity [3]: Toxic
3,CCCCCCCCOc1ccc(-c2noc([C@@H]3CCCN3C(=N)N)n2)cc1,inhibition [5]: 8%

# The next lines start with the molecule.
Compound,inhibition [1] [%],also measured
N=C(N)N1CCC[C@H]1c1nc(-c2ccc(OCc3ccc(C(F)(F)F)cc3)cc2Cl)no1,40,–
N=C(N)N1CCC[C@H]1c1nc(-c2ccc(OCc3ccc(C(F)(F)F)cc3)c(-c3ccccc3)c2)no1,28,–
CCCc1cc(-c2noc([C@@H]3CCCN3C(=N)N)n2)ccc1OCc1ccc(C(F)(F)F)cc1.Cl,60,Ki [2]: 201 nM; Activity [3]: Toxic
N=C(N)N1CCC[C@H]1c1nc(-c2ccc(OCc3ccc(C(F)(F)F)cc3)c(Br)c2)no1,24,–
CCc1cc(-c2noc([C@@H]3CCCN3C(=N)N)n2)ccc1OCc1ccc(C(F)(F)F)cc1.Cl,42,Activity [3]: Toxic
N=C(N)N1CCC[C@H]1c1nc(-c2ccc(OCc3ccc(C(F)(F)F)cc3)c(-c3ccc(C(F)(F)F)cc3)c2)no1,12,–
N=C(N)N1CCC[C@H]1c1nc(-c2ccc(OCc3ccc(C(F)(F)F)cc3)cc2C(F)(F)F)no1,35,–
CCCCCCCCc1ccc(-c2noc(C[C@@H]3CCCN3C(=N)N)n2)cc1,–,inhibition in vivo at 10 mg/kg [8]: 80%
CCCCCCCCOc1ccc(-c2noc([C@@H]3CCCN3C(=N)N)n2)cc1C(F)(F)F,–,Ki [9]: 400 nM
N=C(N)N1CCC[C@H]1c1nc(-c2ccc(OCc3ccc(C(F)(F)F)cc3)c(-c3ccc(F)cc3)c2)no1,31,–
N=C(N)N1CCC[C@H]1c1nc(-c2ccc(OCc3ccc(C(F)(F)F)cc3)c(F)c2)no1,23,–
N=C(N)N1CCC[C@H]1c1nc(-c2ccc(OCc3ccc(C(F)(F)F)cc3)c([N+](=O)[O-])c2)no1,33,–

# — ChEMBL document CHEMBL4354840, “Discovery of a Small Side Cavity in Sphingosine Kinase 2 that Enhances Inhibitor Potency and Selectivity” (J Med Chem, 2020)
